Screens: PubChem BioAssay, Johns Hopkins Ion Channel Center
TRPC6 inhibitor: inhibitors of mouse TRPC6 channel; Q61143; HEK293-TRPC6, membrane potential dye, ACh-evoked depolarization; active compounds read low; B-score at 10 µM; 1.1% of 310,000 active;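 active = B-score under library mean minus 3 SD, initial fluorescence not abnormally high, positive integrated signal ratio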;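 also: B-score derived from integrated fluorescence ratio over the kinetic read; more negative B-score means stronger inhibition of depolarization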
TRPC6 activator: activates the mouse TRPC6 cation channel; AID 2550; B-score at 10 µM; Q61143; 0.13% of 310,000 active; HEK293-TRPC6 membrane potential dye fluorescence; active compounds read high;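 active = B-score of the integrated fluorescence ratio above library mean plus 3 SD, and starting fluorescence ratio within library mean plus 5 SD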;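 also: higher score means more depolarization so channel activation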
TRPC4 inh: TRPC4 (mouse) channel inhibition | Q9QUQ5 | HEK293 TRPC4beta/mu-opioid, DAMGO-evoked Fluo4 calcium flux; active compounds read low | B-score at 10 µM | 0.39% of 300,000 active | AID 2247;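 active = B-score over 3 SD under the library average, no early fluorescence shift, positive overall ratio signal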
Target sequence (Q9QUQ5 whole entry, looked up): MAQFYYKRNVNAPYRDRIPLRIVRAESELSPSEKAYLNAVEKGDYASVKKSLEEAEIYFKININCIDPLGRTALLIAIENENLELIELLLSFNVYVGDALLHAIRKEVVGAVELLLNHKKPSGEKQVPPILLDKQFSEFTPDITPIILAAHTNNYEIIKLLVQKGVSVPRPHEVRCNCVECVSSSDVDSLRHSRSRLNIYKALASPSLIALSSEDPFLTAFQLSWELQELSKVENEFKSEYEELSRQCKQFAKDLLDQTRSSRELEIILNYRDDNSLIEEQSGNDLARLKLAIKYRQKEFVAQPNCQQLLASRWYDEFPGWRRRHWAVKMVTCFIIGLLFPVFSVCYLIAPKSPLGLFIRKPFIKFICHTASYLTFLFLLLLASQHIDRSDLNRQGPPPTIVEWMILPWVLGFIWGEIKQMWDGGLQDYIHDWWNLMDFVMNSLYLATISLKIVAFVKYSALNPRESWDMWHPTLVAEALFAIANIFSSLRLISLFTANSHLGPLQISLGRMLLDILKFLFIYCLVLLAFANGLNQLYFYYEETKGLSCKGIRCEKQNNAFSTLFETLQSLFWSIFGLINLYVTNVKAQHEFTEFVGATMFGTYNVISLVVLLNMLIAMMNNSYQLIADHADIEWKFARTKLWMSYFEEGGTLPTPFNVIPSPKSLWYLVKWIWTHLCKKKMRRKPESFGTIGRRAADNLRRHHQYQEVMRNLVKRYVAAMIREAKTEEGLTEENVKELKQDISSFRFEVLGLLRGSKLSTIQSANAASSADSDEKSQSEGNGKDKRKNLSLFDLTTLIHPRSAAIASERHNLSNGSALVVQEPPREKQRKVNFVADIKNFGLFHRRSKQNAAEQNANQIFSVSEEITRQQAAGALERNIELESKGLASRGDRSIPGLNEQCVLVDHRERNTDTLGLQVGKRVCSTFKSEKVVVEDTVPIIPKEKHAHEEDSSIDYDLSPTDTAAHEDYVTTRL
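material = TRPC4beta/mu-opioid receptor HEK293 cell line | probe or stimulus = sequential submaximal and maximal DAMGO stimulation | compound dosing = one concentration per compound | measured by = Fluo4 Ca2+ flux fluorescence | evaluation = integrated fluorescence ratio relative to baseline, converted to per-well B score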
TRPC4 PAM: allosteric potentiators of mouse TRPC4 channel; HEK293 TRPC4beta/mu-opioid, DAMGO EC20, Fluo-4 Ca2+ flux; active compounds read high; B-score at 10 µM; 0.42% of 310,000 active; AID 2227; Q9QUQ5;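 active = B-score of calcium response area above 5 SD of library B-scores, with initial fluorescence ratio within 5 SD of library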
TRPC4 agonist: opens the mouse TRPC4 cation channel. Q9QUQ5. HEK293 TRPC4beta/mu-opioid, Fluo4 calcium fluorescence; active compounds read high. B-score at 10 µM. 0.49% of 310,000 active. AID 2237;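 active = B-score above 5 SD of library B-scores, and initial fluorescence ratio not above library mean plus 5 SD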;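 also: positive B-score marks a calcium rise read as TRPC4 activation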
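Assay system: HEK293 stable line with TRPC4beta plus mu-opioid receptor; schedule: 45 min room-temperature Fluo4 loading, 110 s read; technique: kinetic Fluo4 calcium fluorescence; evaluation: integrated baseline-normalised fluorescence ratio, converted to per-well B score; controls: buffer (low) and maximal DAMGO (high)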
TRPC4 sel inh 2: mouse TRPC4 off-target activity of TRPC6 inhibitors, second screen. shares compounds with TRPC6 inhibitor. HEK293 TRPC4/MOR, membrane potential dye fluorescence; channel activated by saturating DAMGO dose. inhibition, % at 10 µM. 42% of 920 active. AID 2776;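 active = compounds whose fluorescence signal differed from control wells by over 3 SD, either direction, in both duplicate plates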
TRPC4 spec: mouse TRPC4 off-target activity of TRPC6 inhibitors. shares compounds with TRPC6 inhibitor. HEK293 TRPC4/mu-opioid, membrane potential fluorescence. activity change, negative = inhibition, % at 10 µM. 61% of 920 active;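 active = rise or fall in signal beyond 3 SD of buffer-only wells in both replicate plates, either sign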;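 also: integrated kinetic ratio of fluorescence range over baseline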
HEK293 MPD ctr 2-1: second counter-screen for TRPC6 inhibitors: parental HEK293 cells. shares compounds with TRPC6 inhibitor. parental HEK293 membrane potential dye fluorescence; maximal acetylcholine challenge after compound addition. signal change vs control, % at 10 µM. 31% of 920 active;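 active = membrane potential signal moving either way by over 3 SD of the maximum-effect control, in both duplicate plates, meaning non-specific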
HEK293 MPD ctr-1: counter-screen for TRPC6 inhibitors: effect in parental HEK293 cells. parental HEK293 membrane potential dye fluorescence. 60% of 920 active. AID 2780. shares compounds with TRPC6 inhibitor. membrane potential signal change, % at 10 µM;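 active = membrane potential signal shifting up or down by more than 3 SD of buffer-only wells, on both duplicate plates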
HEK293 MPD ctr-2: parental HEK293 nonspecific activity of TRPC6 modulators; shares compounds with TRPC6 inhibitor; membrane potential dye fluorescence; membrane potential signal change, % at 10 µM; 51% of 2,400 active; AID 488924;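 active = membrane potential signal moves up or down beyond 5 SD from buffer-only wells, on both duplicate plates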
HEK293 MPD ctr 2-2: second check of TRPC6 modulator effects in parental HEK293 cells. shares compounds with TRPC6 inhibitor. membrane potential dye fluorescence; after compound, maximal acetylcholine stimulation. inhibition, % at 10 µM. 14% of 2,400 active. AID 488926;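 active = membrane potential signal drops by more than 5 SD from the mean control signal, in both duplicate plates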
TRPC4/MOR mod: selectivity of TRPC6 modulators against mouse TRPC4; shares compounds with TRPC6 inhibitor; HEK293 TRPC4/mu-opioid, membrane potential fluorescence; AID 488927; percent change from control (negative = decrease, positive = increase), % at 10 µM; 69% of 2,400 active;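 active = membrane potential signal moved up or down beyond 5 SD of buffer control wells, in both duplicate plates, actives on both sides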
TRPC4/MOR inh 2: second selectivity test of TRPC6 modulators against mouse TRPC4; 55% of 2,400 active; inhibition, % at 10 µM; HEK293 TRPC4/mu-opioid, membrane potential dye fluorescence; stimulated with maximal-effect DAMGO; shares compounds with TRPC6 inhibitor;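 active = drop in membrane potential signal beyond 5 SD of the control wells in both duplicate plates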;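 also: TRPC4 counter screen for TRPC6 hits run under conditions tuned for TRPC6 not TRPC4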
TRPC6 inh conf: confirmation of mouse TRPC6 inhibitors | shares compounds with TRPC6 inhibitor | HEK293-TRPC6, membrane potential dye, ACh-evoked depolarization | inhibition, % at 10 µM | 43% of 3,300 active;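 active = fluorescence ratio falls more than 5 SD below the full-stimulation control mean, in both duplicate runs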;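 also: integrated fluorescence ratio of peak minus minimum over baseline after agonist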
TRPC6 act confirm: mouse TRPC6 activator confirmation. HEK293-TRPC6 membrane potential dye fluorescence, FDSS. 11% of 2,800 active. AID 488961. shares compounds with TRPC6 inhibitor. activation, % at 10 µM;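 active = ratio signal rise beyond 5 SD above unstimulated control wells' mean, seen in both duplicate runs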
Numbers stand for hits; i = inactive; nt = no result given. Only some compounds are listed: those with a hit (about 2.3% of all), similar ones and a draw of the others.

SMILES	TRPC6 inhibitor	TRPC6 activator	TRPC4 inh	TRPC4 PAM	TRPC4 agonist	HEK293 MPD ctr-2	HEK293 MPD ctr 2-2	TRPC4/MOR mod	TRPC4/MOR inh 2	TRPC6 inh conf	TRPC6 act confirm	others
Cc1ccnc(SCC(=O)N2CCN(C(c3ccccc3)c3ccccc3)CC2)n1	-11.4	18.4	i	i	i	117.5%	i	20.0%	i	61.5%	141.5%
COC(=O)CSc1nnc(SCc2ccc(OC)cc2)s1	-5.5	i	i	i	i	i	i	i	i	i	i
COCCN(C(=O)Cn1nnc2ccccc21)C(C(=O)NC1CCCC1)c1ccc(OC)cc1OC (stereo not drawn)	i	20	i	i	i	600%	194%	118%	i	nt	311%
O=C(CSc1ncn[nH]1)Nc1ccc(S(=O)(=O)Nc2ncccn2)cc1	i	i	i	i	i	nt	nt	nt	nt	nt	nt
CCN1CCN(c2cc(C)c3cc(NC(=O)c4ccc(Br)o4)ccc3n2)CC1	-5.45	i	-6	i	i	i	i	-11.5%	42.5%	i	i
CCOC(=O)C1=C(C)NC(=NC)SC1c1ccccc1 (stereo not drawn)	i	i	i	i	i	nt	nt	nt	nt	nt	nt
O=c1[nH]c(-c2ccccc2)c(-c2ccccc2)nc1[N+](=O)[O-]	i	12	i	i	i	i	i	16%	i	i	48%
Nc1nonc1NC(=O)NN=C1CCCCC1	i	i	i	i	i	nt	nt	nt	nt	nt	nt
COC(=O)C1=C(CCc2ccccc2)NC(=O)NC1c1ccc(C#N)cc1 (stereo not drawn)	i	i	i	i	i	nt	nt	nt	nt	nt	nt
Cc1nn(Cc2ccccc2Cl)c(C)c1C(=O)NC1=NCCS1	i	i	i	i	i	nt	nt	nt	nt	nt	nt
CCOC(=O)c1c(C)n(C)c2ccc(O)c(CN(CC)CC)c12	-6.5	i	i	i	i	-112%	i	-14%	52%	54%	i
Cc1ccc(NC(=S)N/N=C/c2cccn2Cc2ccccc2F)cc1	i	i	i	i	i	nt	nt	nt	nt	nt	nt
COc1ccccc1N1CCN(C(=O)c2cc(=O)c3c(C)cc(C)cc3o2)CC1	i	i	i	i	i	nt	nt	nt	nt	nt	nt
COc1ccc(OCC(=O)OC2CCN(C)CC2)cc1	i	i	i	i	i	nt	nt	nt	nt	nt	nt
Cc1ccccc1N(CC(=O)N/N=C/c1ccc(Cl)cc1)C(=O)c1ccccc1	i	i	i	i	i	nt	nt	nt	nt	nt	nt
COc1cc(/C=C2/SC(=S)N(CC3CCCO3)C2=O)ccc1O (stereo not drawn)	i	15.7	i	i	i	211.5%	i	89.0%	i	i	40.5%
